Source: PubChem
Most compounds without a hit are left out; they make up all but 11% or so of the library.
S1P1 ag-PAM – S1P1 (human) agonism or agonism potentiation; S1P1 CRE-bla cells, forskolin, beta-lactamase FRET, potentiator mode; S1P1 agonist co-added at EC20, 2 nM; 100% = saturating reference agonist, 0% = basal; 56,000 compounds, 0.57% hits; P21453; activation, % at 9.5 µM;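 active = activation above a cutoff set at the mean activation of all tested compounds plus 3 SD, cut at about 54% in these data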;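 also: forskolin at 4 µM as EC80 and the EC20 agonist is SEW2871; 100% = SEW2871 at its EC100 plus forskolin at EC80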
M1 agonist – agonists of M1 muscarinic receptor; CHO-M1 cells, Fluo-4 calcium fluorescence, agonist mode; active compounds read high; B-score at 10 µM; 64,000 compounds, 3% hits; AID 626;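 active = fluorescence rise, raw or as B-score row- and column-corrected plate score, outside the 99.7% band of its plate's samples, either direction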
M1 antagonist – antagonists of rat M1 muscarinic receptor | P08482 | CHO-M1 cells, Fluo-4 calcium, ACh EC80 antagonist mode; active compounds read low | B-score at 10 µM | 64,000 compounds, 3.4% hits | AID 628;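 active = calcium fluorescence response, raw or row-and-column corrected B-score, differing from the plate sample mean either way at a set confidence level, mostly lower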
Target sequence (P08482 whole entry, looked up): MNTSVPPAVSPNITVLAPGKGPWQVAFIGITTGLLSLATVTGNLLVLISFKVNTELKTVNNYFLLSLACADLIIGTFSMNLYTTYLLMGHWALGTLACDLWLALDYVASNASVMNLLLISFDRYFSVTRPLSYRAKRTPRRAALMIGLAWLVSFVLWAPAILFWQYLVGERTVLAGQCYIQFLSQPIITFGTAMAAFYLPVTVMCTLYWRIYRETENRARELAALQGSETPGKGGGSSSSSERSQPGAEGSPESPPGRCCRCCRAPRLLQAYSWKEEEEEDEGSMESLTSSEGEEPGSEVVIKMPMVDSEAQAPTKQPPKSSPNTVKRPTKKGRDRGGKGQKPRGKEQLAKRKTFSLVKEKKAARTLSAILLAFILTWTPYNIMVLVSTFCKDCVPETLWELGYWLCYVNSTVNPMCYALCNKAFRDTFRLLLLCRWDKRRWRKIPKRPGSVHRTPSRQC
D1 allo mod – D1 dopamine receptor (human) allosteric modulation; P21728; HEK293 D1, CRE-luciferase, dopamine EC30 potentiation; actives deviate in either direction; B-score at 10 µM; 58,000 compounds, 5.9% hits;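 active = luminescence count or its row- and column-corrected plate score outside the 99.7% band of the plate's sample wells, on either side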
S1P3 agonist – agonists of human S1P3 receptor; Q99500; S1P3 NFAT-BLA reporter cells, agonism, FRET ratio; relative to 1 µM S1P, basal subtracted; activation, % at 4.5 µM; 60,000 compounds, 0.1% hits;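 active = activation above the screen-wide mean plus 3 SD, cut at about 4.5% in these data, passing the limit was not always enough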
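Measure – % activation relative to 1 µM S1P (100%), per plate · System – stable CHO line with human S1P3, Gα16, NFAT-BLA reporter · Timing – cells plated overnight, compound 4 h 37 °C, substrate 2 h RT · Technique – fluorescent BLA substrate, ex 405 nm, em 460/535 nm ratio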
M1 antag confirm – M1 muscarinic receptor (rat) antagonism, confirmed; CHO-M1 cells, Fluo-4 calcium, ACh EC80 antagonism; active compounds read low; shares compounds with M1 antagonist; calcium response (max-min fluorescence) at 10 µM; 1,700 compounds, 43% hits;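 active = calcium response below the same-plate mean of wells given acetylcholine alone at its 80%-effect dose, minus 3 SD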;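 also: raw fluorescence intensity difference in arbitrary instrument units and not normalized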
mGluR4 antag – selectivity test for M1 antagonists: human mGluR4 receptor | shares compounds with M1 antagonist | CHO-mGluR4 calcium flux, Fluo-4 fluorescence, glutamate EC80; active compounds read low | fluorescence response (max-min) at 10 µM | 1,700 compounds, 0.9% hits | AID 678;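 active = fluorescence response below the plate's average for near-maximal glutamate wells, less 3 SD of those wells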;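 also: raw unnormalized fluorescence span taken in the window right after glutamate addition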
Starred values were filed as active, the others as inactive.

For CN(C)Cc1cc(C(C)(C)c2cc(CN(C)C)c(O)c(CN(C)C)c2)cc(CN(C)C)c1O the results were S1P1 ag-PAM 17, M1 agonist -0.037, M1 antagonist 0.73, D1 allo mod -0.88 and S1P3 agonist 0.
For O=[n+]1c2c(n([O-])c3cc(F)ccc31)CCCC2 the results were S1P1 ag-PAM -5, M1 agonist -0.34, M1 antagonist -0.24, D1 allo mod 0.051 and S1P3 agonist 0.
For CN(C)CCCN1c2ccccc2Sc2ccc(C(F)(F)F)cc21 the results were S1P1 ag-PAM 8, M1 agonist -0.94, M1 antagonist -15*, D1 allo mod -5.3, S1P3 agonist -2, M1 antag confirm 24* and mGluR4 antag 273.
Screening O=C(c1ccccc1/S(=N/S(=O)(=O)c1ccccc1)N1CCOCC1)N1CCOCC1 (stereo not given) returned S1P1 ag-PAM -11, M1 agonist -1.6, M1 antagonist -0.0015, D1 allo mod -0.011 and S1P3 agonist 0.
O=C(COc1ccccc1Cl)NC(=O)NC1CCCC1 was read as S1P1 ag-PAM 43, M1 agonist -0.27, M1 antagonist -8.7*, D1 allo mod -0.17, S1P3 agonist -1, M1 antag confirm 233* and mGluR4 antag 267.
`CCOc1ccccc1C1C(C#N)=C(SCC(=O)OC)NC(=O)C1C(=O)OC` (stereo not given) gave S1P1 ag-PAM -1, M1 agonist 0.11, M1 antagonist -2.8*, D1 allo mod 0.28, S1P3 agonist -1, M1 antag confirm 559 and mGluR4 antag 201.
For O=C1CCc2cc(S(=O)(=O)NCCC(=O)N3CCN(c4cccc(Cl)c4)CC3)ccc2N1 the results were S1P1 ag-PAM 18, M1 agonist 0.47, M1 antagonist 0.59, D1 allo mod 0.19 and S1P3 agonist -1.
`Cc1nc(NC2=NCN(CC3CCCO3)CN2)nc2ccccc12` (stereo not given) gave S1P1 ag-PAM 3, M1 agonist -0.2, M1 antagonist -8.9*, D1 allo mod -0.07, S1P3 agonist 0, M1 antag confirm 108* and mGluR4 antag 209.
Screening Cc1cc2ccccc2c(=O)n1CC(=O)NCC(=O)N1CCCC1 returned S1P1 ag-PAM 1, M1 agonist 0.45, M1 antagonist -1.4, D1 allo mod -0.85 and S1P3 agonist 0.
`CCOC(=O)c1c(C)oc2ccc(O)c(CN(C)C)c12` gave S1P1 ag-PAM -17, M1 agonist -0.009, M1 antagonist -1.3*, D1 allo mod -1.3, S1P3 agonist 0, M1 antag confirm 460 and mGluR4 antag 234.
`COc1cc(OC)c(C#N)c(S(=O)Cc2ccccc2)c1` (stereo not given) gave M1 agonist 0.23, M1 antagonist 0.77 and D1 allo mod -0.25.
COc1ccccc1N1C(=O)CCC1(C#N)c1ccccc1 (stereo not given) was read as S1P1 ag-PAM 0, M1 agonist -0.52, M1 antagonist 0.13, D1 allo mod -0.64 and S1P3 agonist -2.
Screening COc1cccc(-c2cnc(NCc3cc(Cl)ccc3O)n2C)c1 returned S1P1 ag-PAM -5, M1 agonist -1.5, M1 antagonist -5.1*, D1 allo mod -2.6, S1P3 agonist 0, M1 antag confirm 359* and mGluR4 antag 185.
Screening C/C(=N\O)c1ccc2c3ccccc3n(C)c2c1 returned S1P1 ag-PAM -11, D1 allo mod -0.35 and S1P3 agonist -2.
For c1ccc2c(c1)OCC(c1nnc3sc(-c4ccc5c(c4)OCO5)nn13)O2 (stereo not given) the results were S1P1 ag-PAM -20, M1 agonist 1.3, M1 antagonist -0.0025, D1 allo mod 0.75 and S1P3 agonist 0.
Screening Cc1noc(C)c1COC(=O)c1cccnc1SCC(=O)Nc1ccc2c(c1)OCO2 returned S1P1 ag-PAM 4, M1 agonist -1.6, M1 antagonist -6.2*, D1 allo mod 2, S1P3 agonist -1, M1 antag confirm 132* and mGluR4 antag 242.
COc1ccc2oc(C(=O)c3ccccc3)c(NC(=O)CN3CCN(C)CC3)c2c1 was read as S1P1 ag-PAM -2, M1 agonist 0.23, M1 antagonist -3.2*, D1 allo mod 0.12, S1P3 agonist -1, M1 antag confirm 416 and mGluR4 antag 252.
For O=C(Nn1c(=S)[nH]c2ccccc2c1=O)c1ccncc1 the results were S1P1 ag-PAM -14, M1 agonist 0.027, M1 antagonist -0.062, D1 allo mod -0.42 and S1P3 agonist -2.
Screening N#C/C(=C1\CCCN1)c1nc2ccccc2c(=O)[nH]1 returned S1P1 ag-PAM 15, M1 agonist 0.53, M1 antagonist 0.81, D1 allo mod 0.53 and S1P3 agonist -1.
`CCN(CC)CCn1c(OC)cc(=O)[nH]c1=O` gave S1P1 ag-PAM -12, M1 agonist -0.051, M1 antagonist -2.4*, D1 allo mod -1.3, S1P3 agonist -1, M1 antag confirm 670 and mGluR4 antag 208.
CC(=O)Nc1cccc(NC(=O)CSc2nnc(Cc3cccn3C)n2CCc2ccccc2)c1 was read as S1P1 ag-PAM -17, M1 agonist 0.1, M1 antagonist -1.9*, D1 allo mod 0.42, S1P3 agonist 0, M1 antag confirm 641 and mGluR4 antag 228.
Screening COC(=O)COc1ccc(S(=O)(=O)Nc2ccc(NC(C)=O)cc2)cc1C returned S1P1 ag-PAM -1, M1 agonist 0.46, M1 antagonist -3.1*, D1 allo mod -0.006, S1P3 agonist 0, M1 antag confirm 611 and mGluR4 antag 241.
CC(=O)c1ccccc1OCC(O)CN1CCN(C(c2ccccc2)c2ccccc2)CC1 (stereo not given) was read as S1P1 ag-PAM 1, M1 agonist 1.2, M1 antagonist -7.9*, S1P3 agonist -1, M1 antag confirm 133* and mGluR4 antag 231.
CC1CCN(CCCn2c(=S)[nH]c3ccccc3c2=O)CC1 was read as S1P1 ag-PAM 4, M1 agonist 0.043, M1 antagonist -0.47, D1 allo mod -0.71 and S1P3 agonist -1.
`COc1cc(OC)cc(-c2nnc(SCC(=O)Nc3cc(C)on3)o2)c1` gave S1P1 ag-PAM -7, M1 agonist -0.65, M1 antagonist 0.55, D1 allo mod -0.035 and S1P3 agonist 0.
